The target in test [1] is T1, Sphingosine kinase 2 (Homo sapiens) (UniProt Q9NRA0).
T1 sequence (whole entry): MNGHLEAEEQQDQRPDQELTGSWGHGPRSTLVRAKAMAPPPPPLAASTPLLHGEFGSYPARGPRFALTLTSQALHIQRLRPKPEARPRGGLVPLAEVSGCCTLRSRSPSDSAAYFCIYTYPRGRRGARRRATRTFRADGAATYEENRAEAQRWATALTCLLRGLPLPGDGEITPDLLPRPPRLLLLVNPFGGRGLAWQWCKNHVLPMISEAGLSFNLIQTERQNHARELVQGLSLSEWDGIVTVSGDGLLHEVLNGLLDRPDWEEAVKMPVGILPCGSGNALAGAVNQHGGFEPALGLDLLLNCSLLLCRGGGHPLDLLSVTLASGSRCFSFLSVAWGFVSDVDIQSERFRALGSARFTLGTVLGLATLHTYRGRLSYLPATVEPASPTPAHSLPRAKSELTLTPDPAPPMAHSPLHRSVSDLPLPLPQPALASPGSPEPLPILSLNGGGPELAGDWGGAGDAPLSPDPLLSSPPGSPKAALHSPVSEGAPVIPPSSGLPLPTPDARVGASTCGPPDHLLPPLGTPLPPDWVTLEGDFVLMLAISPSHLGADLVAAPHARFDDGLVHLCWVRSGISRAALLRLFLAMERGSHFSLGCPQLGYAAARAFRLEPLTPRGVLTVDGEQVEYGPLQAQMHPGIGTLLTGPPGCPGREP
Put plainly: Inhibition of SphK2 in human U937 cells assessed as change in S1P level by LC/MS analysis. The test is classed as cell-based. As to conditions: U-937. Put shortly: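 U937 cells were treated with inhibitor, and S1P levels were measured by LC/MS.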

In test [2] the target is T1, Sphingosine kinase 2 (Homo sapiens). As to the kind of experiment: Inhibition of SphK2 in human U937 cells assessed as decrease in Akt phosphorylation after 16 hrs by Western blot analysis. It is filed as cell-based. The following applies: U-937. Put shortly: (§1)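 U937 cells were incubated with a range of inhibitor concentrations for 16 h, then washed with PBS and Dounce-lysed. Equal protein amounts were run on 10% SDS–PAGE and blotted to nitrocellulose. Blots were blocked in 5% milk/TBS-Tween, probed with antibodies to ERK, p-ERK, Akt, p-Akt and β-actin (1:1000, 1 h), then HRP anti-IgG (1:2000). PD098059 (10 μM) served as ERK-phosphorylation control.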
(In general: In western blotting, separated proteins are transferred to a membrane and probed.)

Test [3] deals with T2, Sphingosine kinase 1 (Homo sapiens, UniProt Q9NYA1). Put plainly: Inhibition of human SphK1 expressed in baculovirus infected Sf9 insect cells using sphingosine and [gamma-(32)P]-ATP by scintillation proximity assay. In short, it runs like this: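 Ki calculated as Ki = [I]/(K′m/Km – 1), using a sphingosine Km of 10 μM for SphK1 and 5 μM for SphK2. Enzyme came from infected Sf9 cell extract (10,000×g supernatant, 2-3 μg protein).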
T2 sequence (Q9NYA1 whole entry): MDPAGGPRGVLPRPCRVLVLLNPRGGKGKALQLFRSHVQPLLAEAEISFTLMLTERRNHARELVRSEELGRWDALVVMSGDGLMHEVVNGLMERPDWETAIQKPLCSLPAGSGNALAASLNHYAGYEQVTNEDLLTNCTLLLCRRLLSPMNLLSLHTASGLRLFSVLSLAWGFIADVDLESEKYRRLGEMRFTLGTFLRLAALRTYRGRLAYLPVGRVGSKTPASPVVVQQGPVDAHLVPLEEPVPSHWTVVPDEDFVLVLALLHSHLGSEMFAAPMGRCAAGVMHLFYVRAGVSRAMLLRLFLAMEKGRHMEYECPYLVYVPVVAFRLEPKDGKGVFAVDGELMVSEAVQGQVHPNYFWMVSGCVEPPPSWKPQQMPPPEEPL

Test [4] in a line: Selectivity ratio of Ki/Km for human SphK1 to Ki/Km for mouse SphK2. In short, it runs like this: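 Selectivity calculated as (Ki/Km)SphK1 divided by (Ki/Km)SphK2, with sphingosine Km taken as 10 μM for SphK1 and 5 μM for SphK2.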
Test [5] concerns the target T3, Sphingosine kinase 2 (Mus musculus) (UniProt Q9JIA7).
T3 sequence (whole entry): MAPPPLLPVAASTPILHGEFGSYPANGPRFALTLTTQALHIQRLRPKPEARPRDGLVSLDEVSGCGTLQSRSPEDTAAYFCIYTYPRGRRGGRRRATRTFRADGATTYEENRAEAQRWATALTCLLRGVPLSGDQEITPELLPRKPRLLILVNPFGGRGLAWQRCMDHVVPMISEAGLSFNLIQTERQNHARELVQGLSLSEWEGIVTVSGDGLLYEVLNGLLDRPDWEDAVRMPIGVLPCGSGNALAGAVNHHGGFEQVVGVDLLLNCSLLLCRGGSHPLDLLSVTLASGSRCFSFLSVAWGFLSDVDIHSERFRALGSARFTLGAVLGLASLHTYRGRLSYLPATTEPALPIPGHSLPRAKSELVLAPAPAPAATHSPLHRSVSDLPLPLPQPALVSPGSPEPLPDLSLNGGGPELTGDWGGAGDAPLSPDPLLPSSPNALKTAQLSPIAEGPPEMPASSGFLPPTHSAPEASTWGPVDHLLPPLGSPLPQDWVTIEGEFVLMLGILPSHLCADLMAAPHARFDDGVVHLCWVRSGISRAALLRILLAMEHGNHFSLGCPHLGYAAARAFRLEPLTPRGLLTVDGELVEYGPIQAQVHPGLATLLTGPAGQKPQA
Put plainly: Inhibition of mouse SphK2 expressed in baculovirus infected Sf9 insect cells assessed as remaining activity using sphingosine and [gamma-(32)P]-ATP at 100 uM by scintillation proximity counting. In short, it runs like this:
(§2)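 Enzyme source: supernatant (10,000×g) of homogenized Sf9 cells infected with recombinant virus for 72 h, 2-3 μg protein per reaction. Sphingosine substrate at 10 μM for SphK1 and 5 μM for SphK2. Initial screen used inhibitor at 100 μM, with some compounds at 10 μM. Read-out is percent of remaining kinase activity, averaged over three experiments.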

Test [6] concerns the target T2, Sphingosine kinase 1. As to the kind of experiment: Inhibition of human SphK1 expressed in baculovirus infected Sf9 insect cells assessed as remaining activity using sphingosine and [gamma-(32)P]-ATP as substrate at 100 uM by scintillation proximity counting. In short, it runs like this:
as §2
A general note: Scintillation proximity formats need no separation of bound from free tracer.

In test [7] the target is T1, Sphingosine kinase 2 (Homo sapiens). Put plainly: Inhibition of SphK2 in human U937 cells using FTY720 as substrate assessed as accumulation of FTY720 at 10 uM after 2 hrs by LC/MS analysis. It is filed as cell-based. As to conditions: U-937. Put shortly: (§3)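 Cultured U937 cells were given FTY720 plus 10 μM inhibitor for 2 h, then pelleted by centrifugation. FTY720 and FTY720-P in the cell pellet were measured by LC/MS (C18 reverse phase, water/methanol/formic acid gradient) and reported as moles per million cells. Values are means ± SD of three independent experiments, with significance by unpaired two-tailed t-test.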

For test [8] the target is unchanged. Put plainly: Inhibition of SphK2 in human U937 cells using FTY720 as substrate assessed as decrease in phosphorylated FTY720 at 10 uM after 2 hrs by LC/MS analysis. It is filed as cell-based. The following applies: U-937. In short, it runs like this:
as §3

Test [9] shares this target. As to the kind of experiment: Inhibition of SphK2 in human U937 cells assessed as decrease in ERK phosphorylation after 16 hrs by Western blot analysis. It is filed as cell-based. The following applies: U-937. In short, it runs like this:
as §1

A further test addresses T4, Sphingosine kinase 2 (Mus musculus, UniProt Q9JIA7).
T4 sequence (Q9JIA7 whole entry): T3 sequence (whole entry)
Put plainly: Inhibition of mouse SphK2 expressed in baculovirus infected Sf9 insect cells using sphingosine and [gamma-(32)P]-ATP by scintillation proximity assay.

pKi: −log10 of the molar value. Activity calls are given as the source filed them. No cut-off for these calls is given here.

The pKi is the negative decadic logarithm of the Ki, by convention in mol/L. The low end stands for a high Ki, the high end for a low Ki. Regarding `CCCCCCCCc1ccc([C@H]2CC[C@H]([N+](C)(C)CCC)CC2)cc1`, the inhibition result in test [1] is “inactive”. The inhibition entry in test [2] and in test [9] was “Dose-dependent effect” throughout. Further, the pKi was 4.33 at Sphingosine kinase 1 [3] and 5.10 at Sphingosine kinase 2. For the same compound, the Selectivity ratio in test [4] amounted to 2.94. Also, the Activity in test [5] worked out at 7.2%; on Sphingosine kinase 1 [6] it was 5.3%. Besides, the inhibition entry in [7] and in test [8] was “Active” in each case.
For `CCCCCCCCc1ccc([C@H]2CC[C@H]([N+](C)(C)C)CC2)cc1`, the inhibition entry in test [1] is “inactive”. The inhibition result in [2] and in test [9] was “Dose-dependent effect” in each case. The figures for the pKi at Sphingosine kinase 1 [3] and at Sphingosine kinase 2 were 4.22 and 5.10, respectively. Besides, the Selectivity ratio in [4] came out at 3.75. Besides, the Activity in [5] amounted to 4%; on Sphingosine kinase 1 [6] it was 10.2%. The inhibition result in [7] and in [8] was “Active” throughout.

Source of the values: ChEMBL document CHEMBL1926562, “Design, synthesis and biological activity of sphingosine kinase 2 selective inhibitors” (Bioorg Med Chem, 2012).
